# Values joined by “and” are separate entries in the source; they are usually repeats but may differ in a detail not shown here. Equal values may be shown once.
# How the values were obtained:
# P388 [1] = assay: Compound was evaluated for antitumor activity against mice implanted with lymphatic leukemia P388 cells (10e6 tumor cells) after intraperitoneal administration of 2 mg/kg per injection (1-5 days); type: functional; conditions: Mus musculus, P388, ip
# Outline: (§1)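 Mice implanted ip with 10⁶ lymphocytic leukemia P388 cells; drug given ip on days 1-5. Read-out is % increase in life span (% ILS) versus untreated controls, reported at the highest nontoxic dose tested.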
# L1210 [2] = assay: Concentration required to inhibit proliferation of cultured lymphoid leukemia L1210 cells to 50% growth over 48 hours; type: functional, cell-based; conditions: Mus musculus, L1210, 48 h
# Outline: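 Cultured lymphoid leukemia L1210 cells were exposed to agent for 48 h. IC50 is the micromolar concentration that holds proliferation to 50% growth.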
# L1210 [3] = assay: Effect of the compound(5 uM) on RNA synthesis in L1210 cells in culture measured as […]; type: functional, Mus musculus
# L1210 [4] = assay: Effect of the compound(10 uM) on DNA synthesis in L1210 cells in culture measured as incorporation of [3H]L-Leu; type: functional, Mus musculus; conditions: in the assay text read “protein synthesis” for “DNA synthesis”
# Outline: (§2)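 Cultured L1210 cells were treated with agent at 2.5–50 μM. Labeled precursor incorporation is reported as percent of control: [3H]dThd into DNA, […] into DNA and RNA, and [3H]L-Leu into protein.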
# L1210 [5] = assay: Effect of the compound(25 uM) on DNA synthesis in L1210 cells in culture measured as incorporation of [3H]L-Leu; type: functional, Mus musculus; conditions: in the assay text read “protein synthesis” for “DNA synthesis”; outline: as §2
# L1210 [6] = assay: Effect on the mitosis of cultured L1210 cells measured in metaphase at 12 hours and 100 uM concentration; type: functional, Mus musculus
# Outline: (§3)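 Cultured L1210 cells were exposed for 12 h to 0, 3, 10, 30, 50 or 100 μM agent. Read-out was the percentage of cells in metaphase.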
# L1210 [7] = assay: Effect on the mitosis of cultured L1210 cells measured in metaphase at 12 hours and 30 uM concentration; type: functional, Mus musculus; outline: as §3
# L1210 [8] = assay: Effect of the compound(5 uM) on DNA synthesis in L1210 cells in culture measured as incorporation of [5-3H]-Urd; type: functional, Mus musculus; outline: as §2
# L1210 [9] = assay: Effect on the mitosis of cultured L1210 cells measured in metaphase at 12 hours and 3 uM concentration; type: functional, Mus musculus; outline: as §3
# L1210 [10] = assay: Effect of the compound(25 uM) on DNA synthesis in L1210 cells in culture measured as incorporation of [5-3H]-Urd; type: functional, Mus musculus; outline: as §2
# L1210 [11] = assay: Effect of the compound(10 uM) on DNA synthesis in L1210 cells in culture measured as incorporation of [5-3H]-Urd; type: functional, Mus musculus
# L1210 [12] = assay: Effect on the mitosis of cultured L1210 cells measured in metaphase at 12 hours and 10 uM concentration; type: functional, Mus musculus; outline: as §3
# L1210 [13] = assay: Effect of the compound(10 uM) on RNA synthesis in L1210 cells in culture measured as incorporation of [5-3H]-Urd; type: functional, Mus musculus; outline: as §2
# L1210 [14] = assay: Effect on the mitosis of cultured L1210 cells measured in metaphase at 12 hours and 0 uM concentration; type: functional, Mus musculus; outline: as §3
# L1210 [15] = assay: Effect of the compound(5 uM) on DNA synthesis in L1210 cells in culture measured as incorporation of [3H]-L-Leu; type: functional, Mus musculus; conditions: in the assay text read “protein synthesis” for “DNA synthesis”; outline: as §2
# L1210 [16] = assay: Effect of the compound(25 uM) on RNA synthesis in L1210 cells in culture measured as […]; type: functional, Mus musculus
# L1210 [17] = assay: Effect of the compound(25 uM) on DNA synthesis in L1210 cells in culture measured as incorporation of [3H]dThd; type: functional, Mus musculus; outline: as §2
# P388 [18] = assay: Compound was evaluated for antitumor activity against mice implanted with lymphatic leukemia P388 cells (10e6 tumor cells) after intraperitoneal administration of 75 mg/kg per injection (1-5 days); type: functional; conditions: Mus musculus, P388, ip; outline: as §1
# L1210 (mouse) = assay: Compound was evaluated for antitumor activity against mice implanted with lymphatic leukemia L1210 cells (10e6 tumor cells) after intraperitoneal administration of 50 mg/kg per injection (single dose on day 1); conditions: L1210, ip, 24 h
# P388 [19] = assay: Compound was evaluated for antitumor activity against mice implanted with lymphatic leukemia P388 cells (10e6 tumor cells) after intraperitoneal administration of 13 mg/kg per injection (1-5 days); type: functional; conditions: Mus musculus, P388, ip; outline: as §1
# L1210 [20] = assay: Effect of the compound(2.5 uM) on DNA synthesis in L1210 cells in culture measured as incorporation of [5-3H]-Urd; type: functional, Mus musculus
# L1210 [21] = assay: Effect of the compound(2.5 uM) on RNA synthesis in L1210 cells in culture measured as […]; type: functional, Mus musculus
# L1210 [22] = assay: Effect of the compound(10 uM) on DNA synthesis in L1210 cells in culture measured as incorporation of [3H]dThd; type: functional, Mus musculus; outline: as §2
# L1210 [23] = assay: Effect of the compound(2.5 uM) on DNA synthesis in L1210 cells in culture measured as incorporation of [3H]L-Leu; type: functional, Mus musculus; conditions: in the assay text read “protein synthesis” for “DNA synthesis”; outline: as §2
# L1210 [24] = assay: Effect on the mitosis of cultured L1210 cells measured in metaphase t 12 hours and 30 uM concentration; type: functional, Mus musculus; outline: as §3
# L1210 [25] = assay: Compound was tested in vivo against mitosis of […] metaphase after 12 hr at 600 mg/kg dose; type: functional, Mus musculus
# Outline: (§4)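 Mice implanted ip with L1210 leukemia cells got a single ip injection of test agent or control. Cells were harvested 6, 12 and 24 h after treatment and scored for percentage of cells in metaphase.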
# L1210 [26] = assay: Effect of the compound(50 uM) on RNA synthesis in L1210 cells in culture measured as incorporation of [5-3H]-Urd; type: functional, Mus musculus; outline: as §2
# L1210 [27] = assay: Effect of the compound(50 uM) on DNA synthesis in L1210 cells in culture measured as incorporation of [5-3H]-Urd; type: functional, Mus musculus; outline: as §2
# L1210 [28] = assay: Effect on the mitosis of cultured L1210 cells measured ain metaphase t 12 hours and 3 uM concentration; type: functional, Mus musculus; outline: as §3
# L1210 [29] = assay: Compound was tested in vivo against mitosis of […] metaphase after 24 hr at 400 mg/kg dose; type: functional, Mus musculus; outline: as §4
# L1210 [30] = assay: Compound was tested in vivo against mitosis of […] metaphase after 12 hr at 400 mg/kg dose; type: functional, Mus musculus; outline: as §4
# L1210 [31] = assay: Effect of the compound(50 uM) on DNA synthesis in L1210 cells in culture measured as incorporation of [3H]dThd; type: functional, Mus musculus; outline: as §2
# L1210 [32] = assay: Compound was tested in vivo against mitosis of […] metaphase after 6 hr at 600 mg/kg dose; type: functional, Mus musculus; outline: as §4
# L1210 [33] = assay: Effect of the compound(50 uM) on DNA synthesis in L1210 cells in culture measured as incorporation of [3H]L-Leu; type: functional, Mus musculus; conditions: in the assay text read “protein synthesis” for “DNA synthesis”; outline: as §2
# L1210 [34] = assay: Effect on the mitosis of cultured L1210 cells measured in metaphase at 12 hours and 50 uM concentration; type: functional, Mus musculus; outline: as §3
# L1210 [35] = assay: Compound was tested in vivo against mitosis of […] metaphase after 24 hr at 600 mg/kg dose; type: functional, Mus musculus; outline: as §4
# P388 [36] = assay: Compound was evaluated for antitumor activity against mice implanted with lymphatic leukemia P388 cells (10e6 tumor cells) after intraperitoneal administration of 240 mg/kg per injection (1-5 days); type: functional; conditions: Mus musculus, P388, ip; outline: as §1
# L1210 [37] = assay: Compound was tested in vivo against mitosis of […] metaphase after 6 hr at 400 mg/kg dose; type: functional, Mus musculus; outline: as §4
# P388 [38] = assay: Compound was evaluated for antitumor activity against mice implanted with lymphatic leukemia P388 cells (10e6 tumor cells) after intraperitoneal administration of 200 mg/kg per injection (highest dose tested); type: functional; conditions: Mus musculus, P388, ip
# Outline: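 Mice implanted ip with 10⁶ P388 leukemia cells and treated ip on days 1-5. % increase in life span is reported at the highest dose tested.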
# P388 [39] = assay: Compound was evaluated for antitumor activity against mice implanted with lymphatic leukemia P388 cells (10e6 tumor cells) after intraperitoneal administration of 400 mg/kg per injection (1-5 days); type: functional; conditions: Mus musculus, P388, ip; outline: as §1
# L1210 [40] = assay: Compound was evaluated for antitumor activity against mice implanted with lymphatic leukemia L1210 cells (10e6 tumor cells) after intraperitoneal administration of 50 mg/kg per injection; type: functional; conditions: Mus musculus, L1210, ip
compound,measurement,setting,value
CCOC(=O)Nc1cc(N[C@@H](C)/C(=N/O)c2ccc(O)cc2)c([N+](=O)[O-])c(N)n1,ILS at 2 mg/kg,P388 [1],90%
same,IC50,L1210 [2],6.7 µM
COC(=O)Nc1cc(NC(C)/C(=N/O)c2ccccc2)c([N+](=O)[O-])c(N)n1 (stereo unspecified),Control,L1210 [3],86%
same,Control,L1210 [4],40%
same,Control,L1210 [5],26%
same,Cells in metaphase,L1210 [6],14%
same,Cells in metaphase,L1210 [7],25%
same,Control,L1210 [8],52% and 89%
same,Cells in metaphase,L1210 [9],3%
same,Control,L1210 [10],65%
same,IC50,L1210 [2],5.8 µM
same,Uridine incorporation into DNA (% of control),L1210 [11],46% and 62%
same,Cells in metaphase,L1210 [12],3%
same,Control,L1210 [13],52%
same,Cells in metaphase,L1210 [14],2%
same,Control,L1210 [15],79%
same,Control,L1210 [16],64%
same,Control,L1210 [17],21%
same,ILS at 75 mg/kg,P388 [18],82%
CCOC(=O)Nc1cc(N(C)CC(O)c2ccccc2)c(N)c(N)n1 (stereo unspecified),ILS at 50 mg/kg,L1210 (mouse),4%
CCOC(=O)Nc1cc(NC(C)/C(=N/O)c2ccc(OC)cc2)c([N+](=O)[O-])c(N)n1 (stereo unspecified),Control,L1210 [3],47%
same,ILS at 13 mg/kg,P388 [19],84%
same,Control,L1210 [4],82%
same,Control,L1210 [20],78% and 73%
same,Cells in metaphase,L1210 [6],2%
same,Cells in metaphase,L1210 [7],24%
same,Control,L1210 [8],60%
same,Control,L1210 [21],55%
same,Cells in metaphase,L1210 [9],6%
same,IC50,L1210 [2],4.2 µM
same,Uridine incorporation into DNA (% of control),L1210 [11],39%
same,Cells in metaphase,L1210 [12],26%
same,Control,L1210 [22],44%
same,Control,L1210 [23],69%
same,Control,L1210 [13],35%
same,Cells in metaphase,L1210 [14],2%
same,Control,L1210 [15],87%
CCOC(=O)Nc1cc(NC(C)/C(=N/O)c2ccccc2)c([N+](=O)[O-])c(N)n1 (stereo unspecified),Cells in metaphase,L1210 [24],4%
same,Control,L1210 [4],79%
same,Cells in metaphase,L1210 [25],1.4%
same,Control,L1210 [5],101%
same,Control,L1210 [26],24%
same,Control,L1210 [27],17%
same,Cells in metaphase,L1210 [28],2%
same,Cells in metaphase,L1210 [6],5%
same,Cells in metaphase,L1210 [29],1.6%
same,Cells in metaphase,L1210 [30],0.8%
same,Control,L1210 [31],12%
same,Cells in metaphase,L1210 [32],0.9%
same,Control,L1210 [33],37%
same,Cells in metaphase,L1210 [34],14%
same,Control,L1210 [10],25% and 13%
same,IC50,L1210 [2],32 µM
same,Uridine incorporation into DNA (% of control),L1210 [11],38% and 42%
same,Cells in metaphase,L1210 [12],3%
same,Control,L1210 [13],55%
same,Cells in metaphase,L1210 [14],2%
same,Cells in metaphase,L1210 [35],0.4%
same,Control,L1210 [16],22%
same,ILS at 240 mg/kg,P388 [36],80%
same,Cells in metaphase,L1210 [37],0.6%
CCCCC(Nc1cc(NC(=O)OCC)nc(N)c1N)C(C)O (stereo unspecified),ILS at 200 mg/kg,P388 [38],45%
same,IC50,L1210 [2],1.7 µM
CCOC(=O)Nc1cc(N[C@@H](C)C(=O)c2ccccc2)c([N+](=O)[O-])c(N)n1,ILS at 400 mg/kg,P388 [39],39%
same,IC50,L1210 [2],27 µM
CCOC(=O)Nc1cc(NC(c2ccccc2)c2ccccc2)c([N+](=O)[O-])c(N)n1,ILS at 50 mg/kg,L1210 [40],0%
